Assay results taken from ChEMBL document CHEMBL1131043, “Nucleosides and nucleotides. 175. Structural requirements of the sugar moiety for the antitumor activities of new nucleoside antimetabolites, 1-(3-C-ethynyl-beta-D-ribo-pentofuranosyl)cytosine and -uracil1” (J Med Chem, 1998).

What was measured:
L1210 = assay: Concentration required to inhibit 50% of murine leukemia L1210 cell growth was measured(in vitro) using MTT assay.; assay type: functional, cell-based, Mus musculus
Procedure, shortened: (§1)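 Cells seeded at 2 × 10³/well, cultured with or without test nucleoside for 72 h, then 4 h further with MTT. Formazan dissolved in DMSO, OD read at 540 nm. % inhibition = [1 − OD sample/OD control] × 100; IC50 taken as concentration giving 50% growth inhibition. S-180 cytotoxicity run by the same method.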

Sarcoma-180 [1] = assay: Cytotoxicity against sarcoma -180 cells was measured by […].; assay type: functional, cell-based; conditions: Mus musculus; procedure, shortened: as §1
Sarcoma-180 [2] = assay: Phosphorylation by uridine/cytidine kinase(UCK) from mouse sarcoma -180 ascites cells was measured.; assay type: functional
Procedure, shortened: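 UCK partially purified from mouse Sarcoma-180 ascites cells (ammonium sulfate 30–50%, Sephacryl S-200, hydroxyapatite, DEAE-Sepharose). Reaction: 50 mM Tris-HCl pH 8.0, 10 mM ATP, 10 mM NaF, 5 mM MgCl2, 1 mg/mL BSA, 0.6 mM nucleoside, 37 °C, 15 min (Cyd, Urd) or 60 min (others), stopped by boiling. Tritiated nucleosides: 5'-monophosphate on PEI-cellulose TLC counted; unlabeled: substrate consumption by C18 HPLC at 270 nm. Duplicate means.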

KB [3] = assay: Concentration required to inhibit 50% of human epidermoid KB cell growth was measured(in vitro) using MTT assay.; assay type: functional, cell-based; procedure, shortened: as §1
KB [4] = assay: The concentration required to inhibit 50% of human epidermoid KB cell growth was measured(in vitro) using MTT assay.; assay type: functional, cell-based; procedure, shortened: as §1

| SMILES | IC50 (L1210; Mus musculus, L1210) | IC50 (Sarcoma-180 [1]) | Phosphorylating activity (Sarcoma-180 [2]) | IC50 (KB [3]; Homo sapiens, KB) | IC50 (L1210; l1210) | IC50 (KB [3]; kb) | IC50 (KB [4]) |
| --- | --- | --- | --- | --- | --- | --- | --- |
| C=C[C@@]1(O)[C@@H](CO)O[C@@H](n2ccc(=O)[nH]c2=O)[C@@H]1O | 148 µM | > 30 µM | 9.3 pmol/min/assay | 51.8 µM | – | – | – |
| CC#C[C@@]1(O)[C@@H](CO)O[C@@H](n2ccc(N)nc2=O)[C@@H]1O | 24.5 µM | 13.9 µM | 160 pmol/min/assay | 14.6 µM | – | – | – |
| CCC[C@@]1(O)[C@@H](CO)O[C@@H](n2ccc(=O)[nH]c2=O)[C@@H]1O | > 350 µM | – | – | > 350 µM | – | – | – |
| CCC#C[C@@]1(O)[C@@H](CO)O[C@@H](n2ccc(=O)[nH]c2=O)[C@@H]1O | 338 µM | – | – | 226 µM | – | – | – |
| CCC#C[C@@]1(O)[C@@H](CO)O[C@@H](n2ccc(N)nc2=O)[C@@H]1O | 129 µM | > 30 µM | 0 pmol/min/assay | 108 µM | – | – | – |
| C#C[C@@H]1[C@@H](O)[C@H](n2ccc(N)nc2=O)O[C@@H]1CO | > 350 µM | > 30 µM | 6.9 pmol/min/assay | > 350 µM | – | – | – |
| C#C[C@]1(O)[C@@H](CO)O[C@@H](n2ccc(=O)[nH]c2=O)[C@@H]1O | – | 0.013 µM | 141 pmol/min/assay | – | > 350 µM | > 350 µM | – |
| C#C[C@]1(O)[C@@H](CO)O[C@@H](n2ccc(N)nc2=O)[C@@H]1O | – | – | – | – | > 350 µM | > 350 µM | – |
| O=c1ccn([C@@H]2O[C@H](CO)[C@](O)(C3CC3)[C@H]2O)c(=O)[nH]1 | > 350 µM | – | – | > 350 µM | – | – | – |
| C#CC[C@@]1(O)[C@@H](CO)O[C@@H](n2ccc(=O)[nH]c2=O)[C@@H]1O | > 350 µM | – | – | – | – | – | > 350 µM |
| C#C[C@H]1[C@@H](O)[C@H](n2ccc(=O)[nH]c2=O)O[C@@H]1CO | > 350 µM | – | – | > 350 µM | – | – | – |
| C#C[C@@H]1[C@@H](O)[C@H](n2ccc(=O)[nH]c2=O)O[C@@H]1CO | > 350 µM | – | – | > 350 µM | – | – | – |
| C#CC[C@]1(O)[C@@H](CO)O[C@@H](n2ccc(N)nc2=O)[C@@H]1O | > 350 µM | – | – | > 350 µM | – | – | – |
| CC#C[C@@]1(O)[C@@H](CO)O[C@@H](n2ccc(=O)[nH]c2=O)[C@@H]1O | 354 µM | – | – | 70.8 µM | – | – | – |
| C=C[C@@]1(O)[C@@H](CO)O[C@@H](n2ccc(N)nc2=O)[C@@H]1O | 60.8 µM | > 30 µM | 0 pmol/min/assay | 74.3 µM | – | – | – |
| C#C[C@]1(O)[C@H](O)[C@@H](CO)O[C@H]1n1ccc(N)nc1=O | > 350 µM | – | – | > 350 µM | – | – | – |
| CC[C@@]1(O)[C@@H](CO)O[C@@H](n2ccc(N)nc2=O)[C@@H]1O | 269 µM | > 30 µM | 0 pmol/min/assay | 258 µM | – | – | – |
| C#CC[C@@]1(O)[C@@H](CO)O[C@@H](n2ccc(N)nc2=O)[C@@H]1O | > 350 µM | – | – | > 350 µM | – | – | – |
| C#CC[C@]1(O)[C@@H](CO)O[C@@H](n2ccc(=O)[nH]c2=O)[C@@H]1O | > 350 µM | – | – | > 350 µM | – | – | – |
| Nc1ccn([C@@H]2O[C@H](CO)[C@](O)(C3CC3)[C@H]2O)c(=O)n1 | > 350 µM | – | – | > 350 µM | – | – | – |
| C#C[C@@]1(O)[C@H](O)[C@@H](CO)O[C@H]1n1ccc(N)nc1=O [2'-ETHYNYL-D-CYTIDINE] | > 350 µM | – | – | > 350 µM | – | – | – |
| Nc1ccn([C@@H]2O[C@H](CO)[C@@H](O)[C@H]2O)c(=O)n1 [CYTIDINE] | – | – | 812 pmol/min/assay | – | – | – | – |
| O=c1ccn([C@@H]2O[C@H](CO)[C@@H](O)[C@H]2O)c(=O)[nH]1 [URIDINE] | – | – | 755 pmol/min/assay | – | – | – | – |
